Source: PubChem (several laboratories)
Most compounds without a hit are left out; they make up all but 3.1% or so of the library.
MBD2 inh = inhibitors of MBD2 binding to methylated DNA, primary screen, biochemical, TR-FRET, DNA-binding domain, human. inhibition, % at 4.4 µM. MBD2 binding to methylated oligonucleotide. Methyl-CpG-binding domain protein 2 (Homo sapiens), Q9UBB5. AID 686964, 2013. hit rate 0.31% among 370,000; in the data active = inhibition above about 13%
UHRF1 binding = UHRF1 methylated DNA binding inhibitors, primary screen, counter-screen for MBD2 inhibitor project, biochemical, TR-FRET, human UHRF1, single concentration; UHRF1 binding to methylated oligo; inhibition, % at 4.4 µM; hit rate 0.75% among 370,000;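 note: UHRF1 SRA domain binding a hemimethylated CpG hairpin DNA probe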
CSN inh = inhibitors of CSN-mediated cullin deneddylation, primary screen, biochemical, fluorescence polarization, uHTS. COP9 signalosome complex subunit 5 (Homo sapiens), Q92905. Purified CSN, SCF-Nedd8-OG deneddylation. inhibition, % at 12.5 µM. hit rate 0.38% among 360,000. AID 651999, 2013;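 active = pattern-corrected inhibition above about 35%, with an unprinted fluorescence ratio check between 0.5 and 1.5, limit read from the data, passing the limit was not always enough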
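Test system: Human Csn5 produced in HEK293T cells | Compound: 12.5 µM single point | Times: 90 min, room temperature | Signal: Fluorescence polarization readout | Read-out basis: % inhibition of substrate cleavage by Csn5 | Controls: no-enzyme wells high, enzyme-with-substrate wells low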
LEDGF integ inh = blockers of LEDGF/p75-dependent integrase strand transfer – biochemical, TR-FRET, high throughput, primary screen; HIV-1 integrase (with human LEDGF/p75); TR-FRET IN-LEDGF/p75 DNA integration, Eu/Cy5; inhibition, % at 3.7 µM; hit rate 0.64% among 370,000; AID 743269, 2014;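 active = inhibition above the screen-wide mean plus 3 SD, cut at about 13% in these data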;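 note: signal is the Cy5 over europium emission ratio at 671 and 618 nm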
rCAG binder = binders of r(CAG) RNA repeats, primary screen, biochemical, fluorescence; hit rate 1.3% among 370,000; inhibition, % at 3 µM; r(CAG) RNA repeat, TO-PRO-1 dye displacement fluorescence;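 active = inhibition above the plate cutoff, the mean of all test compounds on that plate plus 3 SD, cut at about 35% in these data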;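 note: higher means more dye released from RNA so lower well fluorescence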
ATG4B inh = ATG4B protease inhibitors, primary screen, biochemical, fluorescence, uHTS. inhibition, % at 8.33 µM. Cysteine protease ATG4B (Homo sapiens), Q9Y4P1. hit rate 0.51% among 340,000. ATG4B cleavage of LC3-PLA2, NBD-HPC fluorescence, 1 h. AID 504462, 2011; in the data active = inhibition above about 40%
Target sequence (Q9Y4P1 whole entry, looked up): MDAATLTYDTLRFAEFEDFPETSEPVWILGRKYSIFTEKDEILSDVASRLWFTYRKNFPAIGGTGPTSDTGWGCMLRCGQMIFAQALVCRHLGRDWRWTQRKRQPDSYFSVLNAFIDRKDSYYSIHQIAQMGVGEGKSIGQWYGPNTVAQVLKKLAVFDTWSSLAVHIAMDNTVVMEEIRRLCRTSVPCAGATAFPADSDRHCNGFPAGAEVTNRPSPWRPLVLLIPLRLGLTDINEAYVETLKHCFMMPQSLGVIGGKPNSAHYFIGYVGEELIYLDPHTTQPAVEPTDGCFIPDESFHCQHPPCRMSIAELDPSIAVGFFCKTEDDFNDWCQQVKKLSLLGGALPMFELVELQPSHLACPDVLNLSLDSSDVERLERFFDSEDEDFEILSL
UHRF1 ctr MBD2 = UHRF1 methylated DNA binding inhibitors, counter-screen for MBD2 inhibitor project, biochemical, TR-FRET, human UHRF1; shares compounds with MBD2 inh; UHRF1 binding to methylated oligonucleotide; inhibition, % at 4.4 µM; hit rate 25% among 1,000; AID 720530, 2013;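 note: UHRF1 SRA domain binding a labeled hemimethylated CpG hairpin DNA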
MBD2 confirm = inhibitors of MBD2 binding to methylated DNA, confirmation, biochemical, TR-FRET, DNA-binding domain, human; TR-FRET MBD2-DBD binding to methylated oligonucleotide; AID 720531, 2013; inhibition, % at 4.4 µM; shares compounds with MBD2 inh; hit rate 26% among 1,000; in the data active = inhibition above about 14%
Hits are given with their value; n = inactive; x = no result shown. Cut-off read from the data, not from the text of the source, unless noted: active = inhibition above about 21%; inactive = the rest.

SMILES	MBD2 inh	UHRF1 binding	CSN inh	LEDGF integ inh	rCAG binder	ATG4B inh	UHRF1 ctr MBD2	MBD2 confirm
O=C(Nc1cccc(S(=O)(=O)NC2=NCCCCC2)c1)c1cc(-c2ccncc2)nc2ccccc12	n	n	n	n	n	n	x	x
O=C1N=c2ccccc2=C1c1sc(NS(=O)(=O)Cc2ccccc2)nc1O	n	n	n	n	n	n	x	x
Cc1ccc(C)c(C(=O)OCC(=O)Nc2cccc(S(=O)(=O)NC3=NCCCCC3)c2)c1	16.6	n	n	n	n	n	n	n
COC(=O)c1ccc(CSc2nc3c(cnn3-c3ccc(F)cc3)c(=O)[nH]2)o1	x	x	n	x	x	n	x	x
O=C(Nc1ccc(S(=O)(=O)N2CCCc3ccccc32)cc1)C1CCCO1 (stereo unspecified)	x	x	n	x	x	n	x	x
CCCc1nc2ccc(C(=O)OC)cn2c1Cc1cccc(F)c1	17	26	n	n	n	x	n	n
O=C(CSc1cccc[n+]1[O-])Nc1cc([N+](=O)[O-])ccc1Cl	13	n	n	n	n	n	n	n
COc1ccccc1NS(=O)(=O)/C=C/c1ccccc1	13.8	n	n	n	n	n	n	n
O=C(CSc1nc2ccccc2nc1N1CCCCC1)NCc1ccc(Cl)cc1Cl	n	n	x	n	n	x	x	x
COc1ccc(C#Cc2ccc3c(c2)[C@H]2[C@H](CCN2S(=O)(=O)c2ccccc2F)[C@H](CO)N3C)cc1	n	n	x	n	n	x	x	x
O=C(CCc1ccccc1)N[C@H]1[C@H](OCc2ccccc2)CCC[C@@]12C(=O)N(Cc1ccccc1)c1ccc(-c3ccsc3)cc12	15.3	n	x	n	n	x	n	n
COP(=O)(OC)C(Cc1ccccc1)NC(=O)CNC(=O)OCc1ccccc1 (stereo unspecified)	n	n	x	n	n	x	x	x
C#CCOCCOCCOCCNc1nc(N2CCN(C(=O)[C@H](CCCCN)n3cc([C@@H](N)C(C)CC)nn3)CC2)nc(N2CCN(C(=O)[C@H](CCCCN)n3cc([C@@H](N)C(C)CC)nn3)CC2)n1 (stereo partly specified)	15.7	n	x	n	x	x	n	n
COC(=O)Cc1nnn2c1[C@H](C)[C@H](c1cccc(OC)c1OC)OCC2	16	26	x	n	n	x	n	n
c1ccc(-c2csc(Nc3cccnc3)n2)nc1	27	n	n	n	n	n	n	n
CCOC(=O)[C@]12CCCCC/C=C\1N(Cc1ccc(OC)cc1)C(=O)[C@H]2CC(=O)NCCc1ccccc1OC	n	n	x	n	n	x	x	x
OC(COc1ccc(Cl)cc1)CN1CCN(c2ccccn2)CC1 (stereo unspecified)	n	n	n	n	n	n	x	x
O=C(Nc1nnc(CCN2CCCCC2)s1)c1ccccc1Cl	16	25	n	n	n	n	n	n
COc1ccc(-c2cc(-c3nnc(SCC(=O)Nc4nccs4)n3N)[nH]n2)cc1	n	n	x	n	n	x	x	x
CN(Cc1ccccc1N1CCCC1)C(=O)c1cc2cc(Cl)ccc2o1	31	n	n	n	n	n	n	n
COCCCNC(=O)C[C@H]1C(=O)N(Cc2ccc(OC)cc2)C2=CCCCC[C@@]21C(=O)OC	n	n	x	n	n	x	x	x
CCCCCCCCN1C(=O)[C@@H](CC(=O)N2CCOCC2)C[C@@]2(C(=O)OC)C1=C[C@H](C1CCCC1)O[C@@H]2C	n	n	x	n	n	x	x	x
COc1cccc(-c2cc(C(=O)NC3CCCC3)no2)c1	16	n	n	n	n	n	n	n
CCOC(=O)C1=NN(C(C)=O)C2(CC(=O)N(c3cccc(C)c3)C2=O)C1 (stereo unspecified)	19	n	n	n	n	n	n	n
